Source: paper PMC4084622 (Journal of Medicinal Chemistry, 2014)
Converted amounts (≈) assume the structure as drawn. Like-named read-outs stand apart in the source and are kept apart here.

What was measured:
M. smegmatis cells, ΔpH = format: cell-based, Mycobacterium smegmatis
E. coli IMVs, ΔpH = test: ΔpH collapse in E. coli inverted membrane vesicles; format: biochemical, Escherichia coli; conditions: qualitative
MCF-7 = test: cells; format: cell-based; conditions: Homo sapiens, MCF7, read-out: MCF-7 IC50
[1] = system: S. aureus (MRSA USA300 strain); test: microbe, parasite or virus in culture; format: cell-based; conditions: Staphylococcus aureus, MRSA|USA300, read-out: Sa MIC, MRSA USA300 strain
B. subtilis = test: microbe, parasite or virus in culture; format: cell-based; conditions: Bacillus subtilis
C. albicans = test: microbe, parasite or virus in culture; format: cell-based; conditions: Candida albicans
M. tuberculosis [2] = test: microbe, parasite or virus in culture; format: cell-based, Mycobacterium tuberculosis; conditions: for MIC: Mycobacterium tuberculosis
S. cerevisiae = test: microbe, parasite or virus in culture; format: cell-based, Saccharomyces cerevisiae; conditions: for IC50: Saccharomyces cerevisiae
E. coli = test: microbe, parasite or virus in culture; format: cell-based; conditions: Escherichia coli
SaCrtM = molecular target: T1, SaCrtM (Staphylococcus aureus, UniProt A9JQL9); test: SaCrtM inhibition; format: biochemical, S. aureus
T1 sequence (A9JQL9 1-287): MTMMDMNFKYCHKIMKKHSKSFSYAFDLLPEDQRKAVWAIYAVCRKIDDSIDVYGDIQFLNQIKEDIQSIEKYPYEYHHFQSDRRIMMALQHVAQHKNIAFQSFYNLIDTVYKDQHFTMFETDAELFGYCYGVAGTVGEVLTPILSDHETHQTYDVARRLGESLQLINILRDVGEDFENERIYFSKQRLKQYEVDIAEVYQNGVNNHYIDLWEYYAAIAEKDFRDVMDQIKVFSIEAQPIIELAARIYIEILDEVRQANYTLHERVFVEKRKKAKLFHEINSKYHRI

human SQS = molecular target: T2, human SQS (Homo sapiens, UniProt P37268); test: Human SQS inhibition; format: biochemical
T2 sequence (P37268 1-417): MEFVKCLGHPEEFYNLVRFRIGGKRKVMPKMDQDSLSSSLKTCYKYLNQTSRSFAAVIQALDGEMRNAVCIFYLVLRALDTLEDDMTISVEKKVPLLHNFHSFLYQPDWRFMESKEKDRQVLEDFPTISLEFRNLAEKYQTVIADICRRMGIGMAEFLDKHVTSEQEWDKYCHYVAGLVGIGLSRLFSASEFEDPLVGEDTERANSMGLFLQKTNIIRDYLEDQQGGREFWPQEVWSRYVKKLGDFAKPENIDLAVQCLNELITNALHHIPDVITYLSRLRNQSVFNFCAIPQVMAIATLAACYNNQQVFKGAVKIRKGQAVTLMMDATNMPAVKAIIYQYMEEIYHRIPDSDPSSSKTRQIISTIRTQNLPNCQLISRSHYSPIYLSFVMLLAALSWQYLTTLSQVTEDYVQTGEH

[3] = molecular target: M. smegmatis MenA (MsMenA) (Mycolicibacterium smegmatis, UniProt A0QR52); conditions: read-out: MenA IC50; same assay as used here; cited from earlier work
[4] = system: M. smegmatis cells, ATP synthesis; test: ATP/ADP determination in M. smegmatis cells; format: cell-based, Mycobacterium smegmatis
Method in brief: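 Cells grown 8 h in Middlebrook 7H9-ADC-Tween 80 and diluted to OD600 of 2. Test compounds added at several concentrations, with incubation at 37 °C and 200 rpm. ATP/ADP ratio read with a commercial ADP/ATP ratio kit after 10 and 60 min.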

M. smegmatis = conditions: cited from earlier work
M. tuberculosis [5] = conditions: cited from earlier work
[6] = system: nonreplicating M. tuberculosis (streptomycin-starved 18b); format: cell-based, Mycobacterium tuberculosis; conditions: for effect on nonreplicating bacterial activity (CFU): 7 days
[7] = molecular target: M. smegmatis membrane dehydrogenases (NADH, deamino-NADH, succinate, lactate substrates); test: Dehydrogenase activities, MTT reduction, M. smegmatis membranes; format: biochemical, Mycobacterium smegmatis; conditions: in general (all substrates except malate)
[8] = molecular target: M. tuberculosis cis-decaprenyl diphosphate synthase (Rv2361) (Mycobacterium tuberculosis, UniProt P9WFF7); test: cis-decaprenyl diphosphate synthase inhibition; format: biochemical
malate dehydrogenase = malate dehydrogenase (Mycolicibacterium smegmatis, UniProt A0QVL2); test: Malate dehydrogenase activity, MTT reduction, M. smegmatis membranes; format: biochemical, Mycobacterium smegmatis
[9] = molecular target: P. vivax geranylgeranyl diphosphate synthase (GGPPS) (Plasmodium vivax, UniProt A5K4U6); test: biochemical
[10] = molecular target: S. aureus undecaprenyl diphosphate synthase (UPPS) (Staphylococcus aureus, UniProt P60477); test: S. aureus UPPS inhibition; format: biochemical
[11] = molecular target: S. aureus farnesyl diphosphate synthase (FPPS) (Staphylococcus aureus, UniProt Q2FY48); test: biochemical
[12] = molecular target: E. coli undecaprenyl diphosphate synthase (UPPS) (Escherichia coli, UniProt P60472); test: E. coli UPPS inhibition; format: biochemical
[13] = molecular target: M. tuberculosis cis-farnesyl diphosphate synthase (Rv1086) (Mycobacterium tuberculosis, UniProt P9WFF5); test: cis-farnesyl diphosphate synthase inhibition; format: biochemical
[14] = read-out: Bs IC50 (in parentheses)
[15] = read-out: Ca IC50 (in parentheses)
[16] = read-out: Ec IC50 (in parentheses)
[17] = read-out: Sc IC50 (in parentheses)
[18] = read-out: Mt MIC (in parentheses)

M. tuberculosis cis-farnesyl diphosphate synthase (Rv1086), sequence (P9WFF5 whole entry): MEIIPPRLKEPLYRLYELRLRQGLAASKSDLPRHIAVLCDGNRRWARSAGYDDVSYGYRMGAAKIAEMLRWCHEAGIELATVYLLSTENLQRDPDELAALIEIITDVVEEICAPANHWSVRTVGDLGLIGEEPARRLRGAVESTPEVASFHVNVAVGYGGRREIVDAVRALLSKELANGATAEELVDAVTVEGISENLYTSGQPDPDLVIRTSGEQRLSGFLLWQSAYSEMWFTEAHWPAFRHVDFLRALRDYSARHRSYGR
S. aureus undecaprenyl diphosphate synthase (UPPS), sequence (P60477 whole entry): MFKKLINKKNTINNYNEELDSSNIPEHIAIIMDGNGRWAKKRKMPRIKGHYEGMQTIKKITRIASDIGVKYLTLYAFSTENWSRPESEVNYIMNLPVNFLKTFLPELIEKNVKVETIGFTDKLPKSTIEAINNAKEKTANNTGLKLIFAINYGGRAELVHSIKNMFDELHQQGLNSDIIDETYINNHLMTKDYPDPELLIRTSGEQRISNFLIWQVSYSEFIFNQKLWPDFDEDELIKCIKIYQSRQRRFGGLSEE
E. coli undecaprenyl diphosphate synthase (UPPS), sequence (P60472 whole entry): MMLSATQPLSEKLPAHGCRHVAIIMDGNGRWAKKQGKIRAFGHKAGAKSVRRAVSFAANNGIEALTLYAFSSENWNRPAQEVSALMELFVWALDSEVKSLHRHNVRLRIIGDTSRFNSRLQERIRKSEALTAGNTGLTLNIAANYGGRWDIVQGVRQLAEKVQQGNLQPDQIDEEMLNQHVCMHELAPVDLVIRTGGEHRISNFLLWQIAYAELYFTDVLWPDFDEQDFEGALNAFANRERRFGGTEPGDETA
S. aureus farnesyl diphosphate synthase (FPPS), sequence (Q2FY48 1-293): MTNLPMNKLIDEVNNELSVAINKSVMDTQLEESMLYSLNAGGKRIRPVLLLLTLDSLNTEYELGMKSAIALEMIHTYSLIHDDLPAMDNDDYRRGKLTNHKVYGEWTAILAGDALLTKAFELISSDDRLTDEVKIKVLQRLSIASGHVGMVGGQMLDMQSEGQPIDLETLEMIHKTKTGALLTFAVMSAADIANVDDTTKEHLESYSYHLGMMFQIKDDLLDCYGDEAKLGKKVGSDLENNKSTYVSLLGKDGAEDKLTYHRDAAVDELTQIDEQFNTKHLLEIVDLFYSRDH
P. vivax geranylgeranyl diphosphate synthase (GGPPS), sequence (A5K4U6 1-375): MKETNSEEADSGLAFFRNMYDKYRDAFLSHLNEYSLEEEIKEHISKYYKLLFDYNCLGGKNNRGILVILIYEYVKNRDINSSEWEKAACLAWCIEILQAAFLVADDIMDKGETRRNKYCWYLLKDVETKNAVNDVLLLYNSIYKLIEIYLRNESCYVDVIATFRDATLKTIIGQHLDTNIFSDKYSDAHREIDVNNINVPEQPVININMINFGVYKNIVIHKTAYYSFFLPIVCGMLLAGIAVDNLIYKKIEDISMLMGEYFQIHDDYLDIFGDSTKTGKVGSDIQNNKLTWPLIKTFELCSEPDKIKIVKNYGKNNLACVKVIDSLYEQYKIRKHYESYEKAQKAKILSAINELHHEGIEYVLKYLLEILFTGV
malate dehydrogenase, sequence (A0QVL2 whole entry): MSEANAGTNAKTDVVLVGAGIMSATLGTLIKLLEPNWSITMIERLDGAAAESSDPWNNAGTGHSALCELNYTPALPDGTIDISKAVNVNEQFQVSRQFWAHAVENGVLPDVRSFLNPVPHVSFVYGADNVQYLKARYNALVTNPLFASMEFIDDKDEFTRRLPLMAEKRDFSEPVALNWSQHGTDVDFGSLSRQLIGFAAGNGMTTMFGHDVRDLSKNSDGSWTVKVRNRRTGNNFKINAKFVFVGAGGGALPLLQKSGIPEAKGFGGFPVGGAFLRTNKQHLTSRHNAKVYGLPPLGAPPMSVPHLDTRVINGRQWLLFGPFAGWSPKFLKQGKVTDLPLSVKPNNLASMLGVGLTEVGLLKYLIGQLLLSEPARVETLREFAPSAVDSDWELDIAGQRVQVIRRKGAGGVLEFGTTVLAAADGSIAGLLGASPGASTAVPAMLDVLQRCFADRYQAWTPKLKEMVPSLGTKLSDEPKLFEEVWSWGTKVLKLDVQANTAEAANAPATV
M. smegmatis MenA (MsMenA), sequence (A0QR52 1-289): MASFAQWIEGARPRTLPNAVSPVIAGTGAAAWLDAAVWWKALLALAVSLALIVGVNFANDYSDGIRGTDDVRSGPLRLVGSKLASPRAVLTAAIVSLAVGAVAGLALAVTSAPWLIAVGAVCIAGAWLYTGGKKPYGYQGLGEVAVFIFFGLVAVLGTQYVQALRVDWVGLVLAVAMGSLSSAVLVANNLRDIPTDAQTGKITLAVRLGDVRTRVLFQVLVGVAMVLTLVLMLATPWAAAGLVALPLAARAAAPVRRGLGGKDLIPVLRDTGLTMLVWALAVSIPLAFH
M. tuberculosis cis-decaprenyl diphosphate synthase (Rv2361), sequence (P9WFF7 whole entry): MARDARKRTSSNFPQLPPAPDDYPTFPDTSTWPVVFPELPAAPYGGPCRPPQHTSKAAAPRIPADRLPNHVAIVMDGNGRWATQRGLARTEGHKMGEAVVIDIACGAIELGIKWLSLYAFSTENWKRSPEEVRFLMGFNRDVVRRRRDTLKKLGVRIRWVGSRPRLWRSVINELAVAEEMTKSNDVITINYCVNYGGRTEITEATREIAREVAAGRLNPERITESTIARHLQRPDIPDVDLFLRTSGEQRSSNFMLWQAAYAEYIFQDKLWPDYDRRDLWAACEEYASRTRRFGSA

SMILES	IC50 (MCF-7)	MIC [1]	IC50 (B. subtilis; read-out: Bs IC50)	IC50 (C. albicans; read-out: Ca IC50)	MIC (M. tuberculosis [2]; read-out: Mt MIC)	IC50 (S. cerevisiae; read-out: Sc IC50)	IC50 (E. coli; read-out: Ec IC50)	also measured
CC(C)[C@@H]1NC(=O)[C@H](C)OC(=O)[C@@H](C(C)C)NC(=O)[C@@H](C(C)C)OC(=O)[C@H](C(C)C)NC(=O)[C@H](C)OC(=O)[C@@H](C(C)C)NC(=O)[C@@H](C(C)C)OC(=O)[C@H](C(C)C)NC(=O)[C@H](C)OC(=O)[C@@H](C(C)C)NC(=O)[C@@H](C(C)C)OC1=O [valinomycin]	–	–	–	–	–	–	–	effect on pH gradient (ΔpH) (M. smegmatis cells, ΔpH): no effect
CC(C)(C)c1cc(C=C(C#N)C#N)cc(C(C)(C)C)c1O [SF6847, reference compound]	–	–	–	–	–	–	–	effect on ΔpH (E. coli IMVs, ΔpH): very rapid (seconds) collapse in ΔpH
N#CC(C#N)=NNc1cccc(Cl)c1 [CCCP, m-chlorophenylcarbonyl cyanide phenylhydrazone]	–	–	–	–	–	–	–	effect on pH gradient (ΔpH) (M. smegmatis cells, ΔpH): collapsed
CC(C)=CCC/C(C)=C/CNCCCOC1C2CC3CC(C2)CC1C3 (stereo not drawn) [compound 6]	3.4 µg/mL (≈ 9.84 µM)	~8 µg/mL (≈ 23.2 µM)	3 µg/mL	6.5 µg/mL	1.6 µg/mL	2.7 µg/mL	2.3 µg/mL	–
CC(C)=CCC/C(C)=C/CNCCOc1ccccc1 [compound 11]	6.3 µg/mL (≈ 23 µM)	32 µg/mL (≈ 117 µM)	17 µg/mL	20 µg/mL	6.2 µg/mL	3 µg/mL	60 µg/mL	–
CC(C)=CCC/C(C)=C/CNCCOC(C)(C)C [compound 10]	45 µg/mL (≈ 178 µM)	> 16 µg/mL	> 50 µg/mL	> 50 µg/mL	6.2 µg/mL	44 µg/mL	> 126 µg/mL	IC50 (B. subtilis; [14]): > 198 µM; IC50 (C. albicans; [15]): > 198 µM; IC50 (E. coli; [16]): > 498 µM
CC(C)=CCC/C(C)=C/COCCOC1C2CC3CC(C2)CC1C3 (stereo not drawn) [compound 5]	73 µg/mL (≈ 220 µM)	> 64 µg/mL	> 66 µg/mL	> 66 µg/mL	–	> 332 µg/mL	> 332 µg/mL	effect on ΔpH (E. coli IMVs, ΔpH): no effect; IC50 (B. subtilis; [14]): > 199 µM; IC50 (C. albicans; [15]): > 198 µM; IC50 (S. cerevisiae; [17]): > 1000 µM; IC50 (E. coli; [16]): > 1000 µM
CC(C)=CCC/C(C)=C/CNCCO[C@@H]1C[C@@H]2CC[C@@]1(C)C2(C)C [compound 13]	1.3 µg/mL (≈ 3.9 µM)	~8 µg/mL (≈ 24 µM)	1.8 µg/mL	6.3 µg/mL	–	1 to 3 µg/mL	12 µg/mL	effect on pH gradient (ΔpH) (M. smegmatis cells, ΔpH): collapsed; Sc IC50 (S. cerevisiae): 0.89 µg/mL
CC(C)=CCC/C(C)=C/CNCCOc1cccc2ccccc12 [compound 12]	7.1 µg/mL (≈ 21.9 µM)	~8 µg/mL (≈ 24.7 µM)	2.4 µg/mL	12 µg/mL	6.2 µg/mL	3.7 µg/mL	15 µg/mL	–
CC(C)=CCC/C(C)=C/C[N+](C)(C)CCOC1C2CC3CC(C2)CC1C3.[I-] (stereo not drawn) [compound 7]	3.2 µg/mL	8 µg/mL	4.2 µg/mL	18 µg/mL	0.78 µg/mL	15 µg/mL	37 µg/mL	–
CC(C)=CCC/C(C)=C/COCCNC1C2CC3CC(C2)CC1C3 (stereo not drawn) [compound 4]	112 µg/mL (≈ 338 µM)	> 120 µg/mL	> 66 µg/mL	> 66 µg/mL	~0.2 µg/mL	> 33 µg/mL	4.3 µg/mL	IC50 (B. subtilis; [14]): > 199 µM; activity (SaCrtM; SaCrtM, weak activity): ~100 µM; IC50 (C. albicans; [15]): > 199 µM; Mt MIC (M. tuberculosis [2]): 0.19 µg/mL; IC50 (S. cerevisiae; [17]): > 100 µM; activity (human SQS; human SQS, weak activity): ~100 µM
C=CCN(C)CCCCCCOc1ccc(C(=O)c2ccc(Br)cc2)c(F)c1 [Ro 48-8071]	–	–	–	–	–	–	–	IC50 [3]: 9 µM
CC(C)=CCC/C(C)=C/CNC(=O)COC1C2CC3CC(C2)CC1C3 (stereo not drawn) [compound 8]	12 µg/mL (≈ 34.7 µM)	> 120 µg/mL	> 69 µg/mL	> 69 µg/mL	0.78 µg/mL	> 69 µg/mL	> 345 µg/mL	IC50 (B. subtilis; [14]): > 200 µM; IC50 (C. albicans; [15]): > 200 µM; IC50 (S. cerevisiae; [17]): > 200 µM; IC50 (E. coli; [16]): > 1000 µM
CC(C)=CCC/C(C)=C/CNCCOC1C2CC3CC(C2)CC1C3 (stereo not drawn) [compound 3]	10 µg/mL (≈ 30.2 µM)	~8 µg/mL (≈ 24.1 µM)	16 µg/mL	12 µg/mL	0.02 to 0.05 µg/mL	1.8 µg/mL	2.8 µg/mL	effect on ATP synthesis [4]: inhibition of ATP synthesis; activity (SaCrtM; SaCrtM, weak activity): ~100 µM; MIC (M. tuberculosis [2]; [18]): 0.06 to 0.15 µM; activity (human SQS; human SQS, weak activity): ~100 µM
CO[C@@H]1C[C@@H](C[C@H]2CC[C@H](C)[C@H]([C@@H](C)C(=O)O)O2)O[C@]2(O[C@](C)([C@H]3CC[C@@](C)([C@@H]4O[C@@H]([C@H]5O[C@@](O)(CO)[C@H](C)C[C@@H]5C)C[C@@H]4C)O3)C[C@H]2C)[C@@H]1C [nigericin]	–	–	–	–	–	–	–	effect on pH gradient (ΔpH) (M. smegmatis cells, ΔpH): collapsed
CC[C@@H](CO)NCCN[C@@H](CC)CO [compound 2, ethambutol]	–	–	–	–	–	–	–	Ms MIC (M. smegmatis): 1 µg/mL; Mt MIC (M. tuberculosis [5]): 2 µg/mL
CC(C)=CCC/C(C)=C/CNCCNC1C2CC3CC(C2)CC1C3 (stereo not drawn) [compound 1, SQ109]	6 µg/mL (≈ 18.2 µM)	> 120 µg/mL	7.6 µg/mL	3.3 µg/mL	0.1 to 0.2 µg/mL	–	2.8 µg/mL	effect on nonreplicating bacterial activity (CFU) ([6]; 1 μg/mL, absence of MK-4): only a small effect; effect on nonreplicating bacterial activity (CFU) ([6]; 1 μg/mL, presence of 1 mM MK-4): essentially no effect; reduction of cell activity (CFU) ([6]; 10 μg/mL, 7 days exposure, absence of MK-4): ~4 log units; effect on nonreplicating bacterial activity (CFU) ([6]; 10 μg/mL, presence of 1 mM MK-4): small effect; IC50 [7]: ~30 µg/mL (≈ 90.8 µM); IC50 [8]: ≥ 50 µM; IC50 (malate dehydrogenase): 30.3 µM; IC50 [9]: ≥ 50 µM; activity (SaCrtM): ~100 µM; IC50 [10]: ≥ 50 µM; IC50 [11]: ≥ 50 µM; IC50 [12]: ≥ 50 µM; IC50 [13]: ≥ 50 µM; effect on pH gradient (ΔpH) (M. smegmatis cells, ΔpH): collapsed; MIC (M. tuberculosis [2]; [18]): 0.3 to 0.6 µM; Sc IC50 (S. cerevisiae): 1.1 µg/mL; activity (human SQS): ~100 µM
CC(C)=CCC/C(C)=C/COCC(=O)NC1C2CC3CC(C2)CC1C3 (stereo not drawn) [compound 9]	9.3 µg/mL (≈ 26.9 µM)	> 120 µg/mL	17 µg/mL	> 69 µg/mL	12 µg/mL	> 69 µg/mL	> 345 µg/mL	IC50 (C. albicans; [15]): > 200 µM; IC50 (S. cerevisiae; [17]): > 200 µM; IC50 (E. coli; [16]): > 1000 µM
